# Screens deposited in PubChem BioAssay by several laboratories.
# EP2 modulator – modulates human prostaglandin E2 receptor EP2 signaling; P43116; EP2-expressing cells, cAMP HTRF FRET, PGE2 co-stimulation; induction, % at 25 µM; 0.83% of 260,000 active; AID 940;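 active = compounds whose cAMP rise, as percent of the full-agonist control response, exceeds 60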;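 note: rat C6 glioma line stably carrying human EP2 under a CMV promoter; the protocol text gives 20 µM as final concentration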
# Target sequence (P43116 whole entry, looked up): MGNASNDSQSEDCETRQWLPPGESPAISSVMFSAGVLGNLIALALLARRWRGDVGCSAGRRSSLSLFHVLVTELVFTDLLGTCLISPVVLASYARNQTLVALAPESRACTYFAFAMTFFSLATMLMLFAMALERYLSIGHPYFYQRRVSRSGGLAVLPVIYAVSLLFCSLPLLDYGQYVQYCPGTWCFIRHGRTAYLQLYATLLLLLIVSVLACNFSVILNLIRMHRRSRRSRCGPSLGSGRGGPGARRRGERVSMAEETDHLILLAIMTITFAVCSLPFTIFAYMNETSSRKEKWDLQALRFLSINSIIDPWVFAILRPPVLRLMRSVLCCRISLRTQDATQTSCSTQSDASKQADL
# EP2 antag – blocks the human prostaglandin E2 receptor EP2; C6 glioma cells expressing human EP2, cAMP TR-FRET; cells stimulated with saturating PGE2; inhibition, % at 25 µM; 0.52% of 260,000 active; AID 1422;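 active = percent inhibition above 40 after rounding to a whole number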;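 note: rat C6 glioma host cells with rolipram phosphodiesterase inhibitor present; the protocol text gives 20 µM as final concentration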
# Hsp70 act – transcriptional activators of Hsp70. HeLa Hsp70 promoter luciferase reporter, luminescence; scaled: vehicle 0, proteasome-inhibitor control 100%. activation, % at 10 µM. 0.04% of 200,000 active;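 active = activation above the mean across all tested compounds plus 3 SD, cutoff set per campaign, cut at about 5.5% in these data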
# Dynein cargo inh – blocks dynein driven cargo transport along microtubules. 3617.4 mouse cells, GR-EGFP nuclear translocation imaging; test concentration mostly 20 µM; stimulated with dexamethasone, 1 µM; stronger effect = lower value. z-score, hits read low. 0.47% of 220,000 active. AID 1381;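 active = plate z-score of nuclear minus cytoplasmic receptor signal below a set negative limit, without overly bright fluorescence or cell loss, cut at about -3.5 in these data, passing the limit was not always enough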;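 note: z-score of nuclear minus cytoplasmic ring GR-EGFP intensity difference per well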
#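 Schedule: 48 h induction, then 1 h compound, then 30 min agonist, 37 °C. Buffer or medium: tetracycline-free induction medium containing charcoal-stripped FBS. Reagent: 1.0 µM final dexamethasone stimulus. Evaluation: nuclear versus cytoplasmic GR-EGFP signal, averaged per well. Signal: high-content fluorescence imaging after fixation.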
# A number is an active result; – = inactive; · = no result shown; ! = repeats disagree. Compounds with a hit are over-represented: about 1.7% of the library has one in this group of screens.
SMILES,EP2 modulator,EP2 antag,Hsp70 act,Dynein cargo inh
CCOC(=O)c1cc(-c2cccc(Cl)c2Cl)no1,–,–,·,·
CCc1ccccc1NC(=S)N(CCO)Cc1cc2c(C)ccc(C)c2[nH]c1=O,–,–,·,·
C=CCn1c(SCC(=O)Nc2cccc(OC)c2)nnc1-c1ccncc1,–,–,·,·
COc1cccc(C2(NC(=O)c3c(C)noc3C)CCCC2)c1,–,·,·,·
CCN(CC)P(=O)(Nc1ccc(C)cc1Br)c1ccc(N(C)C)cc1NC(=O)c1ccco1 (configuration not stated),65,–,–,–
C=CCNC(=S)N(Cc1ccccc1)Cc1ccccc1,61,–,–,–
Cc1ccc2[nH]c(C)cc(=S)c2c1,75!,–,–,–
Cc1cc2c(cc3c(=O)n(CC(=O)NCc4ccncc4)nc(C)n32)s1,–,·,·,·
CCc1ccc2[nH]c(=O)c(C(c3nnnn3C(C)(C)C)N3CCc4ccccc4C3)cc2c1 (configuration not stated),–,–,·,·
CCOC(=O)c1[nH]c(C)c(/C(O)=C2\C(=O)C(=O)N(CCCN3CCOCC3)C2c2cccs2)c1C (configuration not stated),–,88,·,–
C=CCSC1=N/C(=C\c2sccc2C)C(=O)S1,63.8,–,–,–
O=C(Nc1ccccc1)c1cccc(Cn2cc(C(F)(F)F)ccc2=O)c1,–,–,·,–
COc1cc2cc(C(c3nnnn3C(C)(C)C)N3CCc4ccccc43)c(=O)[nH]c2cc1OC (configuration not stated),–,149.6,–,–
CC(C)(C)n1nnnc1C(c1cccc(C#N)c1)N1CCCc2ccccc21 (configuration not stated),–,103.2!,–,–
COC(=O)[C@@]1(Cc2ccc(OC)cc2)[C@@H]2[C@@H](CC(=O)[C@H]2CC(=O)C(=O)N(C)C)CN1C(=O)c1ccccc1,–,–,–,–
Cc1ccc(NC(=O)c2cccc(C(=O)OC(C)C)n2)c(Br)c1,62,–,–,–
C[C@@]12CC[C@@H]3[C@H](CC=C4C[C@@H](O)CC[C@@]43C)[C@H]1CC[C@H]2N(CCO)CCO,–,49,·,·
COc1ccc(N=c2oc3cc(O)ccc3cc2C(=O)Nc2ccccn2)cc1OC,–,43,–,–
Cc1cc(NC(=O)c2cnn3c(C(F)(F)F)cc(-c4ccccc4)nc23)no1,–,51,–,–
COC(=O)c1scc(C)c1NC(=O)Nc1ccccc1,–,–,–,–
COc1ccc(C(=O)Nc2nc(-c3cccs3)cs2)cc1,–,42.6,–,–
COC(=O)C1=CN(C2CC2)C=C(C(=O)OC)C1c1ccc(C(F)(F)F)cc1,–,–,–,–
CC1CCN(c2nc3c(c(=O)[nH]2)CN(Cc2c(F)cccc2F)CC3)CC1,–,–,·,·
COC(=O)C1=CN(C2CC2)C=C(C(=O)OC)C1c1ccc(C(=O)OC)cc1,61,–,–,–
COc1ccc(CN(Cc2cccn2C)S(=O)(=O)c2ccc(C)cc2)cc1,72,–,·,–
SMILES,EP2 modulator,EP2 antag,Hsp70 act,Dynein cargo inh
Cc1ccnc(Sc2ccc([N+](=O)[O-])cc2[N+](=O)[O-])n1,–,–,–,-4.78
CCOc1ccccc1-c1n[nH]c(=S)o1,–,40,–,–
Cn1c(=O)c2cc(S(=O)(=O)NC3CC3c3ccccc3)ccc2n(C)c1=O (configuration not stated),–,–,·,·
CCC(C)(C)NC(=O)C(c1ccc(C)o1)N(C(=O)Cn1nnc2ccccc21)c1cccc(F)c1 (configuration not stated),–,–,·,·
COc1ccc(N2CC(O)=C(c3nc(-c4ccc(Br)cc4)cs3)C2=N)cc1,–,48,–,–
COc1ccccc1NC(=O)c1sc2ncn(Cc3ccc(F)cc3)c(=O)c2c1C,–,–,·,·
O=c1[nH]c2ccc(Br)cc2c(-c2ccccc2)c1CN1CCOCC1,–,–,–,–
Cc1ccc(C)c2[nH]c(=O)c(C(c3nnnn3C3CCCC3)N3CCc4ccccc43)cc12 (configuration not stated),101.2,–,·,·
Cc1ccc2occ(CN3CCc4nc(N5CCC(C)CC5)[nH]c(=O)c4C3)c(=O)c2c1,–,–,·,·
COc1ccc(S(=O)(=O)Nc2ccccc2C(=O)N2CCOCC2)cc1,–,–,·,·
c1nc2nc3c(c(NCc4ccc5c(c4)OCO5)n2n1)CCC3,–,–,·,·
Cc1cc(-c2cnc(C)nc2C2CCN(C(=O)Cn3nc(C)cc3C)CC2)on1,–,·,·,·
O=C(Oc1oc(-c2ccco2)nc1C=Nc1ccccc1)c1ccco1,–,·,–,–
Cc1cc(Cl)nc2ccc(Cc3ccc4nc(Cl)cc(C)c4c3)cc12,–,42!,·,–
CC[n+]1c(/C=C/c2ccc(N(C)C)cc2)ccc2ccccc21,–,66,–,–
Cc1cc(C)cc(Oc2nc(C(F)(F)F)nc3ccccc23)c1,61,–,–,–
Nc1nc2c(s1)CCc1c-2cnn1-c1ccccc1,–,40,–,-6
CC(=O)c1cc(C#N)c(SCCC(C)C)nc1C,61,–,–,–
O=C(Nc1nc(-c2cccs2)cs1)c1ccc(Cl)cc1,–,–,–,–
Nc1nc2c(c(=O)[nH]1)N[C@H](CCNc1ccc(C(=O)O)cc1)CN2,–,49,·,·
COC(=O)c1ccc(NC(=O)CSC2=Nc3ccccc3C3CC=NN23)cc1 (configuration not stated),–,–,–,–
CCOc1ccc2[nH]c(=O)c(CN(Cc3cccs3)C(CC)c3nnnn3C3CCCC3)cc2c1 (configuration not stated),62,–,·,·
O=[N+]([O-])c1ccc2c(c1)Cc1cc(N=Cc3ccc4c(c3)OCO4)ccc1-2,–,50.8,·,·
COc1ccc(-c2oc3ncnc(NCCCN4CCOCC4)c3c2-c2ccc(OC)cc2)cc1,60.9,–,–,–
O=C(CNCC1CCCO1)NC1CCCCC1 (configuration not stated),–,–,·,·
SMILES,EP2 modulator,EP2 antag,Hsp70 act,Dynein cargo inh
CCC(c1nnnn1C1CCCCC1)N(Cc1ccc(C)cc1)Cc1cc2cccc(C)c2[nH]c1=O (configuration not stated),66,–,·,·
CCCOC(=O)C(C)Nc1n[nH]c(=S)[nH]c1=O (configuration not stated),–,86,·,·
N#Cc1cn(Cc2ccccc2)c2ccccc12,63.0,–,–,–
Nc1c(C(=O)NC2CC2)c2nc3ccccc3nc2n1-c1ccc2c(c1)OCO2,–,–,–,–
N#Cc1c(NC(=S)NC(=O)c2cccs2)sc2c1CCCCC2,–,–,·,·
Cc1ccc(C)c(C(=O)COc2ccc(C)nc2[N+](=O)[O-])c1,–,–,–,-4.3
CCOC(=O)c1ccc(NC(=O)CSc2nc3cc4c(cc3cc2C#N)OCCO4)cc1,83,–,·,·
CCCCC[C@H](O)/C=C/[C@@H]1[C@@H](C/C=C\CCCC(=O)O)[C@@H](O)C[C@H]1O,102,–,–,–
N=C1C(c2nc3ccccc3s2)=C(O)CN1c1cccc(Cl)c1,–,–,·,·
c1ccc2c(CN3CCN(Cc4c[nH]c5ccccc45)CC3)c[nH]c2c1,–,62,·,·
CC(=O)C1=C(O)C(=O)NC1c1ccccc1Cl (configuration not stated),–,–,·,·
CCOc1ccc(-c2csc3ncn(CC(=O)O)c(=O)c23)cc1,–,–,·,·
COc1ccc(C(NC(=O)c2csc(C(C)=O)c2)c2ccncc2)cc1 (configuration not stated),–,–,·,·
